Screens: PubChem, several laboratories
Jurkat NFkB inh – inhibitors of the PMA/ionomycin-induced NF-kB reporter in Jurkat cells; inhibition, % at 4 µM; 330,000 compounds, 0.53% hits; PMA/ionomycin-induced NF-kB luciferase reporter, luminescence; AID 435003; in the data active = inhibition above about 50%
miR-122 sensor – blocks miR-122 activity in Huh7 sensor cells; activation (reporter increase), % at 12.5 µM; Huh7 miR-122 Renilla luciferase sensor, 48 h; neutral wells = 0, positive control = 100; 340,000 compounds, 0.3% hits;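 active = mean replicate activation score at least 90 and every replicate individually at or above 90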;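 also: higher luciferase means less miR-122 activity so hits act as miR-122 inhibitors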
NR2E3 ag-1 – human photoreceptor-specific nuclear receptor agonism. Q9Y5X4. CHO-S Gal4-NCOR/VP16-NR2E3 two-hybrid, luciferase. inhibition of corepressor binding, % at 3.98 µM. 360,000 compounds, 0.35% hits. AID 602229;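 active = inhibition above the mean of all tested compounds plus 3 SD, cut at about 70% in these data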;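 also: 0% = DMSO with NR2E3 transfected cells and 100% = cells lacking NR2E3 construct; higher means lower luciferase signal from less NR2E3 corepressor binding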
Target sequence (Q9Y5X4 whole entry, looked up, the tested form may be a part): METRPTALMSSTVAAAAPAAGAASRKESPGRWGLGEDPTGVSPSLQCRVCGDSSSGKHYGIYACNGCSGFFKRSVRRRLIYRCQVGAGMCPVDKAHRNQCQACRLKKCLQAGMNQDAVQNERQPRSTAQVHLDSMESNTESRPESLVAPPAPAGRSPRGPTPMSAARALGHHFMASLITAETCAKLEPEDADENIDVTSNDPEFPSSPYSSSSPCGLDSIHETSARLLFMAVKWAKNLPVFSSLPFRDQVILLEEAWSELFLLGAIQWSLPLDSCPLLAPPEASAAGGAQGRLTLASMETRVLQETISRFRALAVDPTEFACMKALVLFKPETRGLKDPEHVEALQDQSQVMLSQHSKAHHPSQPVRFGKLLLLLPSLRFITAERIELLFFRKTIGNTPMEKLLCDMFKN
697 NFkB inh – lowers PMA/ionomycin-induced NF-kB signal in 697 B cells | 697 B-cell NF-kB luciferase reporter, 16 h | inhibition, % at 4 µM | 330,000 compounds, 0.33% hits; in the data active = inhibition above about 35%
FGF22 binding – FGF22 (human) thermal shift binding; activity (Tm shift, normalised), % at 9.99 µM; recombinant FGF22 thermal shift, SYPRO orange fluorescence; percent of sucrose octasulfate shift, DMSO zero; Q9HCT0; 340,000 compounds, 1.5% hits;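 active = mean Tm shift, scaled 0 neutral to 100 positive control, at about 1.3% or above, every replicate too, limit read from the data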
Target sequence (Q9HCT0 whole entry, looked up): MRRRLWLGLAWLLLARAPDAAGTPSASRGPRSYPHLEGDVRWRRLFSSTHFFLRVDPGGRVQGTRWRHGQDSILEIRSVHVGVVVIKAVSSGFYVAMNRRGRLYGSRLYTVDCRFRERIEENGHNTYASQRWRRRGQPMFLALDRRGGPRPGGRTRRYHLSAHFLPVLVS
NR2E3 ag-2 – activates human photoreceptor nuclear receptor NR2E3. Q9Y5X4. inhibition of corepressor binding, % at 4.78 µM. GST-NR2E3/biotin-RetCOR TR-FRET, 1536-well. 320,000 compounds, 0.12% hits;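 active = percent inhibition above the cutoff of mean plus 3 SD of all tested compounds, set per screening campaign, cut at about 20% in these data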;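 also: 0% = DMSO wells and 100% = biotin wells as full block of FRET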
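Format: 1536-well format; test system: GST-NR2E3 and biotin-RetCOR proteins; read-out basis: percent inhibition of TR-FRET ratio; timing: 5 h incubation at 4 °C; detection: time-resolved FRET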
Active calls of the source: *; nt = not tested or not shown; [ ] = another dose, or the depositor's remark. In the library only some 2.2% were active in any assay of this set; here they are far more common.

SMILES	Jurkat NFkB inh	miR-122 sensor	NR2E3 ag-1	697 NFkB inh	FGF22 binding	NR2E3 ag-2
CCN(CC(=O)Nc1ccc(N2CCOCC2)cc1)CC(=O)NC(C)(C)C	5	nt	-21	-8	nt	4
COc1ccc(N2CS(=O)CC2=O)cc1 (configuration not stated)	-10	2	-1	1	43*	-1
CC1CCN(C(=O)COC(=O)CCC(=O)c2ccc(F)cc2)CC1	0	-2	1	-2	43*	nt
C[C@H](CO)N1C[C@H](C)[C@H](CN(C)C(=O)CCC(F)(F)F)OCCCC[C@H](C)Oc2ccc(NC(=O)Cc3ccccc3)cc2C1=O	nt	-5[16.7 µM]	nt	nt	0	nt
COc1ccc(N2C(=O)CC(Nc3ccc(C(=O)O)cc3)C2=O)cc1OC (configuration not stated)	10	-7	1	0	43*	-3
COc1ccc(NC(=O)Cc2c(C(=O)O)n(C)c3ccccc23)cc1OC	4	-2	-4	8	43*	4
CC(C)NC(=O)Nc1ccc2c(c1)C(=O)N([C@@H](C)CO)C[C@@H](C)[C@@H](CN(C)S(C)(=O)=O)OCCCC[C@@H](C)O2	nt	-3[16.7 µM]	nt	nt	0	nt
Cc1ccc(NC(=O)NNC(=O)Cn2nc(-c3ccccc3)c(-c3ccccc3)c(C#N)c2=O)cc1	-11	104*	-32	-37	nt	4
O=C(Nc1ccccc1)c1cc([N+](=O)[O-])ccc1NC1CCCCC1	1	123*	-8	2	0	-1
COc1ccc(S(=O)(=O)N2CCCOC2CNC(=O)C(=O)NCCCn2ccnc2)cc1 (configuration not stated)	-1	7	3	21	44*	-3
CO[C@@H]1CN(C)C(=O)c2cc(NC(=O)c3cc(C)on3)ccc2OC[C@H](C)N(CC2CC2)C[C@H]1C	nt	nt	nt	nt	0	nt
NNC(=O)COc1ccc(F)cc1	10	nt	4	2	1	1
COc1ccc(N2CCN(C(=O)c3csc4ccccc34)CC2)cc1	5	162*	6	0	nt	2
O=C(c1cn[nH]c1)N1CCc2c([nH]c3ccccc23)C1c1c(F)cccc1Cl (configuration not stated)	4	-3	1	8	44*	-2
Cc1nc2cc(NS(=O)(=O)c3c(C)c(C)cc(C)c3C)ccc2s1	17	313*	44	-32	nt	-5
CC(C)NC(=O)N1[C@H](CO)[C@@H]2c3ccccc3N(C(=O)Nc3ccc(F)cc3)C[C@@H]21	nt	4[16.7 µM]	nt	nt	-1	nt
CCOc1cc(S(=O)(=O)NC2CCCC2)ccc1Cl	0	26	-4	7	nt	1
COc1cc(NCc2ccccc2O)c2ncccc2c1	10	nt	-39	-5	-1	nt
CN(C)CC(=O)N[C@H]1C=C[C@H](CC(=O)NCCN2CCCCC2)O[C@H]1CO	nt	nt	nt	nt	0	nt
COc1cccc(C2=Nc3cccc4cccc(c34)N2)c1	13	3	2	15	-1	0
Cc1ccc(NC(=O)C2CCCN(S(=O)(=O)c3cccnc3)C2)cc1C (configuration not stated)	-2	-5	10	-2	0	-2
CN(c1ccccc1)S(=O)(=O)c1cccc(NC(=O)c2cc(=O)c3ccccc3o2)c1	9	1	-2	9	43*	1
Cc1ccnc(NC(=O)c2cccc([N+](=O)[O-])c2C)c1	0	nt	-19	7	43*	1
CC(C)CC(N)c1csc(Nc2cnccn2)n1 (configuration not stated)	nt	-10	-29	nt	44*	nt
CCc1nc2ccccc2n1CCc1ccccc1	8	nt	-15	10	0	1
SMILES	Jurkat NFkB inh	miR-122 sensor	NR2E3 ag-1	697 NFkB inh	FGF22 binding	NR2E3 ag-2
CC(=O)C[C@H]1c2cc(C(F)(F)F)ccc2S(=O)(=O)N1C1CCCC1	11	105*	-5	10	0	3
C=CCN1C(=O)/C(=C\C=C2\N(C)c3ccccc3C2(C)C)SC1=S	15	nt	-33	-16	44*	1
C=CC[C@]12N=C(c3ccc(OCCCO)cc3)O[C@H]1c1ccccc1CN(C(=O)c1ccccc1)C2=O	nt	nt	nt	nt	0	nt
Cc1ccc(NC(=O)c2ccncc2)cc1S(=O)(=O)N(C)C	-4	-1	-22	-17	0	-5
COCC(=O)N1C[C@H](C)[C@H](OC)CN(C)C(=O)c2ccc(NC(=O)NC(C)C)cc2OC[C@@H]1C	nt	23[16.7 µM]	nt	nt	0	nt
CCc1nc2ccc(C(=O)Nc3cc(-c4ccccc4)ccc3OC)cn2c1N(C)Cc1nccs1	nt	-18	10	nt	43*	nt
C[C@@H]1CCCCO[C@@H](CN(C)CC2CCCCC2)[C@@H](C)CN([C@@H](C)CO)C(=O)c2cc(N(C)C)ccc2O1	nt	-4[16.7 µM]	nt	nt	-1	nt
COc1ccc(CCNc2nc(=S)[nH]c3cc(OC)c(OC)cc23)cc1OC	8	nt	-7	0	43*	3
O=C(c1ccc(C(F)(F)F)cc1)C1CCCN(C(=O)CN2C(=O)CSC2=O)C1 (configuration not stated)	-45	1	-73	4	0	-1
CC1(C)OC(=O)C=C[C@]2(C)[C@H]3CC[C@@]4(C)[C@H](c5ccoc5)OC(=O)[C@H]5O[C@]54[C@]3(C)C(=O)C[C@@H]12	-5	-5	4	10	17*	0
Nc1nc2ccc(Cl)cc2[nH]1	nt	2	-23	nt	43*	nt
COc1cc(/C=N/Nc2ncc(C(F)(F)F)cc2Cl)cc(OC)c1OC	5	nt	-13	-3	43*	2
CCCOc1ccc(S(=O)(=O)NCCN2CCOCC2)c2ccccc12	-18	199*	2	-13	nt	5
COc1ccc(Oc2nc(SC)nc3ccsc23)cc1	17	7	-24	-36	nt	3
CN1N=C(C(F)(F)F)CC1=O	12	nt	-16	-4	44*	3
CCN(C[C@H]1[C@@H](c2ccccc2)[C@H](CO)N1CC1CC1)C(=O)c1ccccn1	nt	-14[16.7 µM]	nt	nt	0	nt
CCC(=O)Nc1cccc2cccnc12	3	3	-6	5	0	2
C=CCc1cc(/C=C2/NC(=O)NC2=O)cc(OCC)c1O	-9	nt	4	15	43*	2
C[C@H]1CN([C@@H](C)CO)S(=O)(=O)c2ccc(Br)cc2O[C@@H]1CN(C)S(=O)(=O)c1ccccc1F	nt	68[16.7 µM]	10	nt	0	nt
CCNC(=O)C[C@@H]1CC[C@@H]2[C@H](COc3ccc(NC(=O)c4ccccc4)cc3C(=O)N2C)O1	nt	17[16.7 µM]	nt	nt	nt	nt
COc1ccc(S(=O)(=O)N(C)C[C@H]2OCc3ccccc3-c3ccccc3C(=O)N([C@H](C)CO)C[C@H]2C)cc1	nt	nt	nt	nt	0	nt
CC(=O)Nc1cc(-c2nn(C)c(=O)c3ccccc23)ccc1N1CCCCC1	14	5	5	26	nt	-1
